Assay results published in ChEMBL document CHEMBL4145465, “Design, synthesis and biological evaluation of novel ring-opened cromakalim analogues with relaxant effects on vascular and respiratory smooth muscles and as stimulators of elastin synthesis” (Eur J Med Chem, 2018).
The source made the active and inactive calls. The calls are words filed in the database; no cut-off is given here.

Tests used:
Thoracic aorta [1] = experiment: Vasorelaxing activity in Wistar rat endothelium-intact thoracic aorta ring assessed as reduction in 30 mM KCl-induced contraction at 300 uM after 15 mins relative to DMSO; conditions: 0.25 h
Trachea/thoracic aorta = experiment: Ratio of EC50 for Wistar rat trachea tonus to EC50 for Wistar rat endothelium-denuded thoracic aorta ring; format: functional; conditions: in the assay text read “endothelium-intact” for “endothelium-denuded”
Method in brief: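 Ratio of trachea EC50 to aorta EC50, both measured against 30 mM KCl contraction in female Wistar rat rings, with cumulative compound addition in DMSO and EC50 from non-linear regression.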

Trachea [2] = experiment: Tracheorelaxant activity in Wistar rat trachea tonus assessed as reduction in 30 mM KCl-induced contraction at 100 uM after 15 mins relative to control; format: functional; conditions: 0.25 h
Method in brief: (§1)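 Trachea rings (3-4 mm) from female Wistar rats were held in a 10 ml organ bath under the same conditions as the aorta and contracted with 30 mM KCl. Compound in DMSO was added cumulatively. EC50 was derived by non-linear regression; Emax is % relaxation at 100 µM.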

Trachea [3] = experiment: Tracheorelaxant activity in Wistar rat trachea tonus assessed as reduction in 30 mM KCl-induced contraction after 15 mins; format: functional, tissue-based; conditions: 0.25 h
Method in brief: as §1

Thoracic aorta [4] = experiment: Vasorelaxing activity in Wistar rat endothelium-intact thoracic aorta ring assessed as reduction in 30 mM KCl-induced contraction after 15 mins; conditions: 0.25 h
VSMC [5] = experiment: Induction of elastin synthesis in rat VSMC at 50 uM after 48 hrs by ELISA relative to control; format: functional
Method in brief: (§2)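 Rat aortic VSMCs (collagenase/elastase digestion of intima-media, grown in DMEM 20% FBS on gelatin) serum-starved overnight in 1% FBS-DMEM, seeded 25000 cells/well, then exposed 48 h to compound in DMSO (<1% final); DMSO-only negative control, diazoxide reference. Fixed cells immunostained for elastin with HRP secondary, TMB substrate, absorbance 450 nm; 5-7 wells per concentration.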

VSMC [6] = experiment: Induction of elastin synthesis in rat VSMC at 20 uM after 48 hrs by ELISA; format: functional, cell-based
Method in brief: as §2

Thoracic aorta [7] = experiment: Vasorelaxing activity in Wistar rat endothelium-denuded thoracic aorta ring assessed as reduction in 30 mM KCl-induced contraction after 15 mins in presence of 10 uM glibenclamide; format: functional, tissue-based; conditions: 0.25 h, in the assay text read “endothelium-intact” for “endothelium-denuded”
Method in brief: (§3)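 Female Wistar rat aortic rings were contracted with 30 mM KCl while continuously bathed in 1 or 10 µM glibenclamide. Compound in DMSO was added cumulatively up to 300 µM, each step held ≥15 min to a plateau. EC50 was derived by non-linear regression and compared with the EC50 obtained without glibenclamide.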

Thoracic aorta [8] = experiment: Vasorelaxing activity in Wistar rat endothelium-denuded thoracic aorta ring assessed as reduction in 30 mM KCl-induced contraction after 15 mins in presence of 1 uM glibenclamide; format: functional, tissue-based; conditions: 0.25 h, in the assay text read “endothelium-intact” for “endothelium-denuded”
Method in brief: as §3

[9] = Ionozation constant, pKa of the compound at pH 3 to 12 at 25 degC by UV/VIS spectrophotometric method; format: physicochemical
Thoracic aorta [10] = experiment: Vasorelaxing activity in Wistar rat endothelium-denuded thoracic aorta ring assessed as reduction in 80 mM KCl-induced contraction after 15 mins; format: functional, tissue-based; conditions: 0.25 h, in the assay text read “endothelium-intact” for “endothelium-denuded”
Method in brief: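 Female Wistar rat aortic rings were depolarized with an 80 mM KCl solution (NaCl 43.6 mM). Once the plateau was reached, compound in DMSO was added cumulatively up to 300 µM. EC50 was obtained by non-linear regression of concentration-response curves.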

| Compound | EC50 (Trachea [3]) [µM] | EC50 (Thoracic aorta [4]) [µM] | EC50 (Thoracic aorta [7]) [µM] | EC50 (Thoracic aorta [8]) [µM] | pKa [9] | EC50 (Thoracic aorta [10]) [µM] | Emax (Thoracic aorta [1]) [%] | Ratio EC50 (Trachea/thoracic aorta) | Emax (Trachea [2]) [%] | Activity (VSMC [5]) | Activity (VSMC [6]) |
| --- | --- | --- | --- | --- | --- | --- | --- | --- | --- | --- | --- |
| COc1ccc(OC)c(CNC(=O)N(C)S(=O)(=O)c2ccccc2)c1 | 18.5 | 21.3 |  |  |  |  | 100 | 0.9 | 150 |  |  |
| CCOc1ccc(Cl)cc1C(C)NC(=O)N(C)S(=O)(=O)c1ccccc1 (centres undefined) |  | 10.5 |  |  |  |  | 104 |  |  | Active | inactive |
| Cc1ccc(OCc2ccccc2)c(C(C)NC(=O)N(C)S(=O)(=O)c2ccc(Cl)cc2)c1 (racemic) |  | 142 |  |  |  |  | 76.9 |  |  |  |  |
| CCOc1ccc(Br)cc1C(C)NC(=O)N(C)S(=O)(=O)c1ccccc1 (racemic) | 8.4 | 19.8 |  |  |  |  | 104 | 0.4 | 137 |  |  |
| CC(NC(=O)NS(=O)(=O)c1ccc(Cl)cc1)c1cc(Br)ccc1OCc1ccccc1 (racemic) | 30.8 | 57.5 | 54.6 | 78.4 | 5.31 | 61.6 | 95.1 | 0.5 | 161 | Active | inactive |
| COc1ccc(Cl)cc1C(C)NC(=O)N(C)S(=O)(=O)c1ccccc1 (racemic) | 1.7 | 7.2 | 8.6 | 6.7 |  | 5.3 | 103 | 0.2 | 154 | Active | Active |
| CC1(C)Oc2ccc(C#N)cc2[C@H](N2CCCC2=O)[C@H]1O [(-)-CROMAKALIM] | 124 | 0.13 | 87.2 | 3.4 |  | 191 |  | 956.9 | 70.1 |  |  |
| CC1=Nc2ccc(Cl)cc2S(=O)(=O)N1 [DIAZOXIDE] |  |  |  |  |  |  |  |  |  | 92% | inactive |
| COc1ccc(CCN(C)CCCC(C#N)(c2ccc(OC)c(OC)c2)C(C)C)cc1OC (centres undefined) [VERAPAMIL] | 0.89 | 0.06 | 0.07 | 0.07 |  | 0.05 |  | 28.7 |  |  |  |

The next lines start with results.

| EC50 (Trachea [3]) [µM] | EC50 (Thoracic aorta [4]) [µM] | EC50 (Thoracic aorta [7]) [µM] | EC50 (Thoracic aorta [8]) [µM] | pKa [9] | EC50 (Thoracic aorta [10]) [µM] | Compound | Emax (Thoracic aorta [1]) [%] | Ratio EC50 (Trachea/thoracic aorta) | Emax (Trachea [2]) [%] | Activity (VSMC [5]) | Activity (VSMC [6]) |
| --- | --- | --- | --- | --- | --- | --- | --- | --- | --- | --- | --- |
| 12.8 | 19.1 |  |  |  |  | COc1ccc(Br)cc1C(C)NC(=O)N(C)S(=O)(=O)c1ccc(C)cc1 (centres undefined) | 97.7 | 0.7 | 143 |  |  |
| 8.4 | 16.8 |  |  |  |  | COc1ccc(Br)cc1C(C)NC(=O)N(C)S(=O)(=O)c1ccccc1 (racemic) | 98 | 0.5 | 125 |  |  |
|  | 181 |  |  |  |  | Cc1ccc(S(=O)(=O)N(C)C(=O)NC(C)c2cc(C)ccc2OCc2ccccc2)cc1 (racemic) | 82.9 |  |  |  |  |
| 39.3 | 19.1 |  |  |  |  | COc1ccc(Br)cc1C(C)NC(=O)N(C)S(=O)(=O)c1ccc(Cl)cc1 (racemic) | 93.6 | 2 | 125 |  |  |
| 30.4 | 65.3 | 69.3 | 90.5 |  | 60.9 | Cc1ccc(OCc2ccccc2)c(C(C)NC(=O)NS(=O)(=O)c2ccc(Cl)cc2)c1 (racemic) | 126 | 0.5 | 172 | inactive | inactive |
